Assay results published in ChEMBL document CHEMBL1129036, “Bisindolylmaleimides linked to DNA minor groove binding lexitropsins: synthesis, inhibitory activity against topoisomerase I, and biological evaluation” (J Med Chem, 1996).
In brackets after ≈: the same amount, converted by molar mass.

Columns and labels:
[1] = target: T1, DNA topoisomerase 1 (Homo sapiens) (UniProt P11387); experiment: Topoisomerase I DNA relaxation activity was evaluated by Fluorescence assay using Ethidium Bromide before heat denaturation of pBR322 DNA at concentration 100 uM; details: Escherichia coli
T1 sequence (whole entry): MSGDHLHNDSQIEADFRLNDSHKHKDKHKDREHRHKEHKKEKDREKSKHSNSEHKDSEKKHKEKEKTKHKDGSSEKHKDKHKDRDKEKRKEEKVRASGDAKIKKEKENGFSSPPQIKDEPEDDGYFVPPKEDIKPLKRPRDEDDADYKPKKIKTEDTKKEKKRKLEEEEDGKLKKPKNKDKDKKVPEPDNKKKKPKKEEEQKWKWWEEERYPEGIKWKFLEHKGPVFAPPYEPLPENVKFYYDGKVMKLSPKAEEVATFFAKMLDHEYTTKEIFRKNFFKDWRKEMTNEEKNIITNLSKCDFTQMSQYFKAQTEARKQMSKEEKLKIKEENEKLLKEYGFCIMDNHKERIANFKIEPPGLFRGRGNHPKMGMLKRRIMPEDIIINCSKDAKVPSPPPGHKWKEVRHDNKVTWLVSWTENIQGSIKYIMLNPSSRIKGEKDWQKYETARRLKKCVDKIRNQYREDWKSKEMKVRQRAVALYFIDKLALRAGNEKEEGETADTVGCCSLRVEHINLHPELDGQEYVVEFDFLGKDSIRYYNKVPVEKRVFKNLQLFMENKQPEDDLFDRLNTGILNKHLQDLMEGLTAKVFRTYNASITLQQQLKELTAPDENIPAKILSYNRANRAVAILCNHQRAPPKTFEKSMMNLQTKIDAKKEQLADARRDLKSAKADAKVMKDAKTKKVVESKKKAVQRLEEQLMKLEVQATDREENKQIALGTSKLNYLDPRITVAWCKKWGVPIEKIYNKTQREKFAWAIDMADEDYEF
How it was run: (§1)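 0.25 µg pBR322 DNA with ligand plus topoisomerase I (0.5 unit), 30 min at 37 °C. Then ethidium bromide buffer added (0.5 µg/mL EtBr, 20 mM K₃PO₄, 0.5 mM EDTA, pH 12). Fluorescence read at ex 525/em 600 nm before and after heat denaturation of DNA; percent change vs control.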

[2] = target: T1, DNA topoisomerase 1 (Homo sapiens); experiment: Topoisomerase I DNA relaxation activity was evaluated by Fluorescence assay using Ethidium Bromide after heat denaturation of pBR322 DNA at concentration 100 uM; details: Escherichia coli; how it was run: as §1
[3] = target: T1, DNA topoisomerase 1 (Homo sapiens); experiment: Topoisomerase I […] was evaluated by Fluorescence assay using Ethidium Bromide after heat denaturation of pBR322 DNA at concentration 25 uM; details: Escherichia coli; at 25 µM
How it was run: (§2)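 0.25 µg pBR322 DNA incubated with ligand for 30 min at 37 °C without topoisomerase I (DNA and compound only). Ethidium bromide buffer then added (0.5 µg/mL ethidium bromide, 20 mM K₃PO₄, 0.5 mM EDTA, pH 12). Fluorescence read at excitation 525 nm and emission 600 nm, before and after heat denaturation of the DNA. Reported as percent change from control.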

[4] = target: T1, DNA topoisomerase 1 (Homo sapiens); experiment: Topoisomerase I […] was evaluated by Fluorescence assay using Ethidium Bromide before heat denaturation of pBR322 DNA at concentration 25 uM; details: Escherichia coli; at 25 µM; how it was run: as §2
[5] = target: T1, DNA topoisomerase 1 (Homo sapiens); experiment: Topoisomerase I DNA relaxation activity was evaluated by Fluorescence assay using Ethidium Bromide after heat denaturation of pBR322 DNA at concentration 50 uM; details: Escherichia coli; how it was run: as §1
[6] = target: T1, DNA topoisomerase 1 (Homo sapiens); experiment: Topoisomerase I […] was evaluated by Fluorescence assay using Ethidium Bromide before heat denaturation of pBR322 DNA at concentration 50 uM; details: Escherichia coli
How it was run: (§3)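 0.25 µg pBR322 DNA incubated with ligand alone, no enzyme, 30 min at 37 °C. Ethidium bromide buffer added (0.5 µg/mL EtBr, 20 mM K₃PO₄, 0.5 mM EDTA, pH 12). Fluorescence measured at ex 525/em 600 nm before and after heat denaturation of DNA; percent change vs control.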

[7] = target: T1, DNA topoisomerase 1 (Homo sapiens); experiment: Topoisomerase I […] was evaluated by Fluorescence assay using Ethidium Bromide before heat denaturation of pBR322 DNA at concentration 250 uM; details: Escherichia coli; how it was run: as §3
[8] = target: T1, DNA topoisomerase 1 (Homo sapiens); experiment: Topoisomerase I DNA relaxation activity was evaluated by Fluorescence assay using Ethidium Bromide after heat denaturation of pBR322 DNA at concentration 250 uM; details: Escherichia coli; how it was run: as §1
[9] = target: T1, DNA topoisomerase 1 (Homo sapiens); experiment: Topoisomerase I […] was evaluated by Fluorescence assay using Ethidium Bromide after heat denaturation of pBR322 DNA at concentration 50 uM; details: Escherichia coli; how it was run: as §3
[10] = target: T1, DNA topoisomerase 1 (Homo sapiens); experiment: Topoisomerase I DNA relaxation activity was evaluated by Agarose Gel Electrophoresis test at concentration 250 uM; details: Escherichia coli
How it was run: (§4)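 Relaxation of 0.25 µg supercoiled pBR322 DNA by 0.5 unit topoisomerase I, 30 min at 37 °C with ligand (25–250 µM), final volume 10 µL. SDS-containing loading buffer added, further 30 min at 37 °C. Agarose gel run overnight, stained with ethidium bromide (0.5 µg/mL), photographed. Percent supercoiled DNA remaining by laser densitometry, scored in bands (<10% to 75–100%).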

[11] = In vitro cytotoxicity against KB cancer cell line (ATCC CCL 17).; type: cell-based; details: human, KB cancer cells (ATCC CCL 17); read-out: TD50 (the source's name)
How it was run: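 KB cells grown in Eagle's MEM with 10% calf serum, 37 °C, humidified 5% CO₂. Seeded at 3 × 10³ cells/mL, cultured 24 h, then compound added in triplicate at several concentrations for 3 days. TD50 is the concentration giving 50% reduction in cell count; average of ≥3 determinations.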

[12] = target: T1, DNA topoisomerase 1 (Homo sapiens); experiment: Topoisomerase I […] was evaluated by Fluorescence assay using Ethidium Bromide after heat denaturation of pBR322 DNA at concentration 100 uM; details: Escherichia coli; how it was run: as §3
[13] = target: T1, DNA topoisomerase 1 (Homo sapiens); details: Escherichia coli; at 25 µM
[14] = target: T1, DNA topoisomerase 1 (Homo sapiens); experiment: Topoisomerase I […] was evaluated by Fluorescence assay using Ethidium Bromide after heat denaturation of pBR322 DNA at concentration 250 uM; details: Escherichia coli; how it was run: as §3
[15] = target: T1, DNA topoisomerase 1 (Homo sapiens); experiment: Topoisomerase I DNA relaxation activity was evaluated by Fluorescence assay using Ethidium Bromide before heat denaturation of pBR322 DNA at concentration 50 uM; details: Escherichia coli; how it was run: as §1
[16] = target: T1, DNA topoisomerase 1 (Homo sapiens); experiment: Topoisomerase I DNA relaxation activity was evaluated by Agarose Gel Electrophoresis test at concentration 50 uM; details: Escherichia coli; how it was run: as §4
[17] = target: T1, DNA topoisomerase 1 (Homo sapiens); experiment: Topoisomerase I DNA relaxation activity was evaluated by Agarose Gel Electrophoresis test at concentration 100 uM; details: Escherichia coli; how it was run: as §4
[18] = target: T1, DNA topoisomerase 1 (Homo sapiens); details: Escherichia coli; at 25 µM; remark: listed apart in the source
[19] = target: T1, DNA topoisomerase 1 (Homo sapiens); experiment: Topoisomerase I […] was evaluated by Fluorescence assay using Ethidium Bromide before heat denaturation of pBR322 DNA at concentration 100 uM; details: Escherichia coli; how it was run: as §3
[20] = target: T1, DNA topoisomerase 1 (Homo sapiens); experiment: Topoisomerase I DNA relaxation activity was evaluated by Agarose Gel Electrophoresis test at concentration 25 uM; details: Escherichia coli; at 25 µM
How it was run: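 0.25 µg supercoiled pBR322 DNA and 0.5 unit topoisomerase I incubated with ligand for 30 min at 37 °C (10 µL final). Equal volume loading buffer with SDS added, a further 30 min at 37 °C, agarose gel run overnight, ethidium bromide stained. Supercoiled DNA remaining quantified by laser densitometry of the photographed gel. Scored as % inhibition bands (<10% to 75-100%).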

[21] = target: T1, DNA topoisomerase 1 (Homo sapiens); experiment: Topoisomerase I DNA relaxation activity was evaluated by Fluorescence assay using Ethidium Bromide before heat denaturation of pBR322 DNA at concentration 250 uM; details: Escherichia coli; how it was run: as §1
[22] = target: T1, DNA topoisomerase 1 (Homo sapiens); experiment: Topoisomerase I DNA relaxation activity was evaluated by Fluorescence assay using Ethidium Bromide before heat denaturation of pBR322 DNA at concentration 25 uM; details: Escherichia coli; at 25 µM
How it was run: as §2, with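 “ligand and topoisomerase I (0.5 unit)” for “ligand”, “°C.” for “°C without topoisomerase I (DNA and compound only).”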

[23] = target: T1, DNA topoisomerase 1 (Homo sapiens); experiment: Topoisomerase I DNA relaxation activity was evaluated by Fluorescence assay using Ethidium Bromide after heat denaturation of pBR322 DNA at concentration 25 uM; details: Escherichia coli; at 25 µM
How it was run: as §2, with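 “ligand and topoisomerase I (0.5 unit)” for “ligand”, “°C.” for “°C without topoisomerase I (DNA and compound only).”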

Compound | Change [1] | Change [2] | Change [3] | Change [4] | Change [5] | Change [6] | Change [7] | Change [8] | Change [9] | inhibition [10] | CC50 [11] | Change [12] | Change [14] | Change [15] | inhibition [16] | inhibition [17] | Change [19] | inhibition [20] | Change [21] | Change [22] | other results
CN(C)CCCNC(=O)c1cc(NC(=O)Cn2cc(C3=C(c4c[nH]c5ccccc45)C(=O)NC3=O)c3ccccc32)cn1C | 6% | 0% | 12% | 1% | 0% | 1% | 18% | 3% | 7% | 25% | 84 µg/mL (≈ 142 µM) | 3% | 2% | 5% | 0% | < 10% | 6% | 0% | 10% |  | Change [13]: 6%; Change [18]: 3%
CC[C@@]1(O)C(=O)OCc2c1cc1n(c2=O)Cc2cc3ccccc3nc2-1 [CAMPTOTHECIN] | 3% | 3% |  |  | 7% |  |  |  |  |  | 0.01 µg/mL (≈ 0.0287 µM) |  |  | 12% |  |  |  |  |  |  | Change [13]: 7%; Change [18]: 6%
COC(=O)c1cc(NC(=O)c2cc(NC(=O)Cn3cc(C4=C(c5c[nH]c6ccccc56)C(=O)NC4=O)c4ccccc43)cn2C)cn1C | 1% | 12% | 4% | 5% | 7% | 3% | 33% | 3% | 15% | 0% | 58 µg/mL (≈ 90.1 µM) | 15% | 10% | 2% | 0% | 0% | 2% | 0% | 24% | 3% | Change [23]: 13%
CN(C)CCCNC(=O)c1cc(NC(=O)c2cc(NC(=O)c3cc(NC(=O)Cn4cc(C5=C(c6c[nH]c7ccccc67)C(=O)NC5=O)c5ccccc54)cn3C)cn2C)cn1C | 20% | 15% | 6% | 28% | 7% | 26% | 28% | 13% | 15% | 100% | > 100 µg/mL | 13% | 4% | 15% | 50% | 75% | 24% | 25% | 14% | 11% | Change [23]: 3%
CN(C)CCCNC(=O)c1cc(NC(=O)c2cc(NC(=O)Cn3cc(C4=C(c5c[nH]c6ccccc56)C(=O)NC4=O)c4ccccc43)cn2C)cn1C | 18% | 15% | 5% | 2% | 4% | 14% | 32% | 9% | 3% | 75% | 92.3 µg/mL (≈ 129 µM) | 12% | 14% | 10% | 25% | 50% | 21% | < 10% | 14% | 7% | Change [23]: 3%
COC(=O)c1cc(NC(=O)Cn2cc(C3=C(c4c[nH]c5ccccc45)C(=O)NC3=O)c3ccccc32)cn1C | 3% | 12% | 15% | 2% | 18% | 3% | 2% | 9% | 12% | 0% | 53.2 µg/mL (≈ 102 µM) | 14% | 17% | 1% | 0% | 0% | 6% | 0% | 1% |  | Change [13]: 18%; Change [18]: 1%
COC(=O)c1cc(NC(=O)c2cc(NC(=O)c3cc(NC(=O)Cn4cc(C5=C(c6c[nH]c7ccccc67)C(=O)NC5=O)c5ccccc54)cn3C)cn2C)cn1C | 15% | 0% | 14% | 11% | 9% | 25% | 52% | 3% | 17% | 0% | 77.3 µg/mL (≈ 101 µM) | 17% | 20% | 9% | 0% | 0% | 33% | 0% | 36% | 1% | Change [23]: 6%
